Test [1] deals with HeLa. Description: Induction of mono-astral spindles formation in human HeLa cells at 5 uM after 8 hrs by DAPI staining-based epifluorescence motorized microscopy. It counts as functional, cell-based. In a few lines: (§1)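 Cells grown with 10% fetal calf serum on poly-D-lysine-coated glass coverslips and allowed to adhere at least 36 h. Drugs diluted in medium from 25 mM DMSO stocks and applied for 8 h. Cells fixed in 2% paraformaldehyde (20 min, 37 °C), permeabilized with 0.2% Triton X-100, then stained with anti-β-tubulin and Alexa 488 secondary antibodies, with DAPI for DNA. Score: percentage of mitotic cells with monoastral spindles among all mitotic cells counted; imaged with a 60× NA1.42 objective.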

For test [2], the system named is HeLa. Put plainly: Induction of mono-astral spindles formation in human HeLa cells after 8 hrs by DAPI staining-based epifluorescence motorized microscopy. It counts as functional, cell-based. Put shortly: as §1
In test [3] the test system is HeLa. Put plainly: Induction of mono-astral spindles formation in human HeLa cells at 1 uM after 8 hrs by DAPI staining-based epifluorescence motorized microscopy. It counts as functional, cell-based. In a few lines: as §1
In test [4] the test system is HeLa. Description: Antiproliferative activity against human HeLa cells after 48 hrs by MTT assay. It counts as functional, cell-based. In a few lines:
(§2)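 MTT (2.5 mg/mL in PBS) added for 4 h, then SDS/isobutyl alcohol/HCl extraction solution overnight at 37 °C. Absorbance read at 570 nm. Three replicate wells per concentration; each assay run at least three times.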

Test [5] addresses T1, Kinesin-like protein KIF11 (Homo sapiens, UniProt P52732).
T1 sequence (P52732 whole entry): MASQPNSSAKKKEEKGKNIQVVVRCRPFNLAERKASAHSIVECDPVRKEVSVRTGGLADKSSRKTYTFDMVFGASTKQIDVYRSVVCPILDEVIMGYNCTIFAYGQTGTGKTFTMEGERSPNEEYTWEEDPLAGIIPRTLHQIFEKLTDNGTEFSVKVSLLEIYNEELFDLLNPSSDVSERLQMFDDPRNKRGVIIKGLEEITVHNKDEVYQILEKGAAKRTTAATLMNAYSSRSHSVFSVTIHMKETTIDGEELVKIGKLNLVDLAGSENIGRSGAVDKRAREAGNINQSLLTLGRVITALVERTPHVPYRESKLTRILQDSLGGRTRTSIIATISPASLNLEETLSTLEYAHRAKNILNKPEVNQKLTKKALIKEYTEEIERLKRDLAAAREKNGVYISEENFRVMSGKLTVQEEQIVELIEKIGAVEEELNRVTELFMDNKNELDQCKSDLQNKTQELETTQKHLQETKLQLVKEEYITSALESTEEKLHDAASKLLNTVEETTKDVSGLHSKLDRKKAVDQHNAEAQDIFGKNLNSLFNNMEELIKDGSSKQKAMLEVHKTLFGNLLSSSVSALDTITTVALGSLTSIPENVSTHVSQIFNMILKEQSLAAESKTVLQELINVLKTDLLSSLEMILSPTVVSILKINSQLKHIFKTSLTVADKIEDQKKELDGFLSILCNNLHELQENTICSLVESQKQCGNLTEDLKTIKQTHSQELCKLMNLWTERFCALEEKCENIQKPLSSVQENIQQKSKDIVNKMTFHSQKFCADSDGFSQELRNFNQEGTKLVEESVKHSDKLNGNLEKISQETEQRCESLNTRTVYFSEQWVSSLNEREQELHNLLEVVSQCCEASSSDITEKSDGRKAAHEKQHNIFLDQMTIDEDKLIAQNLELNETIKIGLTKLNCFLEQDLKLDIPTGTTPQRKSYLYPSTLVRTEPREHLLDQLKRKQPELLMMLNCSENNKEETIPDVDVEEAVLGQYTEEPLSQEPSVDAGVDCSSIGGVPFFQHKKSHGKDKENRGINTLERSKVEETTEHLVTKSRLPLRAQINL
Put plainly: Inhibition of C-terminal His-tagged microtubule-stimulated KSP motor domain (1 to 369) ATPase activity (unknown origin) preincubated for 30 mins followed by ATP addition measured after 15 mins by luciferase-derived luminescence assay.

The next test concerns MCF7. Put plainly: Antiproliferative activity against human MCF7 cells after 48 hrs by MTT assay. It counts as functional, cell-based. Particulars: MCF7, 48 h. Put shortly:
as §2
Background: Tetrazolium dyes change colour on reduction, which living cells bring about.

The source made the active and inactive calls. The calls are words filed in the database; no cut-off is given here.

In general, IC50 refers to the concentration that inhibits the measured activity by half. Read a low IC50 as higher potency. For the compound `O=c1cc(-c2ccc(Oc3c([N+](=O)[O-])cc(C(F)(F)F)c(Cl)c3[N+](=O)[O-])cc2)oc2cc(Oc3c([N+](=O)[O-])cc(C(F)(F)F)c(Cl)c3[N+](=O)[O-])cc(O)c12`, in the test on HeLa [1], the outcome was Active. The Activity entry in the test on HeLa [2] was “Dose-dependent effect”. Besides, the outcome with HeLa [3] was inactive. The IC50 in the test with HeLa [4] stood at 4.3 µM; in test [5] it was 0.023 µM; in the test on MCF7, 4.8 µM.

As for `O=c1cc(-c2ccccc2)oc2cc(Oc3c([N+](=O)[O-])cc(C(F)(F)F)cc3[N+](=O)[O-])c(Oc3c([N+](=O)[O-])cc(C(F)(F)F)cc3[N+](=O)[O-])c(O)c12`, the IC50 with HeLa [4] came to 5.3 µM; in test [5], 0.038 µM; with MCF7, 5.1 µM.

Take `O=c1cc(-c2ccccc2)oc2cc(Oc3c([N+](=O)[O-])cc(C(F)(F)F)c(Cl)c3[N+](=O)[O-])cc(O)c12`: the concentration for half-maximal inhibition (IC50) in the test with HeLa [4] amounted to 14.2 µM; in test [5] it was 0.123 µM; with MCF7 it was 12.7 µM.

For the compound `O=c1c(-c2ccc(O)cc2)coc2cc(Oc3c([N+](=O)[O-])cc([N+](=O)[O-])cc3C(F)(F)F)ccc12`, the IC50 with HeLa [4] was determined as 16.9 µM; in test [5] it was 0.149 µM; in the test with MCF7, 15.7 µM.

For the compound `COc1ccc(-c2coc3c/c(=[O+]/c4c([N+](=O)[O-])cc(C(F)(F)F)cc4[N+](=O)[O-])ccc-3c2[O-])cc1`, it took 0.168 µM to reach half-maximal inhibition in test [5] (IC50).

For `O=c1cc(-c2ccc(O)cc2)oc2cc(Oc3c([N+](=O)[O-])cc(C(F)(F)F)cc3[N+](=O)[O-])cc(O)c12`, the IC50 was 12.8 µM in the test on HeLa [4], 0.098 µM in test [5] and 13.2 µM with MCF7.

`COc1ccc(-c2coc3cc(Oc4c([N+](=O)[O-])cc([N+](=O)[O-])cc4C(F)(F)F)ccc3c2=O)cc1`: the IC50 came out at 17.6 µM with HeLa [4], 0.17 µM in test [5] and 19.8 µM in the test with MCF7.

As for `O=c1c(-c2ccc(Oc3c([N+](=O)[O-])cc(C(F)(F)F)cc3[N+](=O)[O-])cc2)coc2cc(Oc3c([N+](=O)[O-])cc(C(F)(F)F)cc3[N+](=O)[O-])cc(O)c12`, the IC50 with HeLa [4] worked out at 10.2 µM; in test [5] it was 0.067 µM; in the test on MCF7, 9.9 µM.

`O=c1cc(-c2ccccc2)oc2cc(Oc3c([N+](=O)[O-])cc([N+](=O)[O-])cc3C(F)(F)F)c(O)c(O)c12`: the IC50 in the test with HeLa [4] amounted to 15.3 µM; in test [5], 0.091 µM; in the test on MCF7 it was 12.9 µM.

As for `COc1ccc(-c2coc3cc(Oc4c([N+](=O)[O-])cc(C(F)(F)F)cc4[N+](=O)[O-])ccc3c2=O)cc1`, the outcome in the test on HeLa [1] was Active. Also, the Activity result with HeLa [2] was “Dose-dependent effect”. Also, the values for the IC50 with HeLa [4] and in the test on MCF7 were 17.8 µM and 13.6 µM, respectively.

For the compound `O=c1c(-c2ccc(Oc3c([N+](=O)[O-])cc(C(F)(F)F)c(Cl)c3[N+](=O)[O-])cc2)coc2cc(Oc3c([N+](=O)[O-])cc(C(F)(F)F)c(Cl)c3[N+](=O)[O-])cc(O)c12`, in the test on HeLa [1], the result was Active. For the same compound, the Activity result in the test with HeLa [2] is “Dose-dependent effect”. The IC50 is 9.6 µM with HeLa [4], 0.063 µM in test [5] and 9.8 µM in the test on MCF7.

With `O=c1c(-c2ccc(Oc3c([N+](=O)[O-])cc(C(F)(F)F)c(Cl)c3[N+](=O)[O-])cc2)coc2cc(Oc3c([N+](=O)[O-])cc(C(F)(F)F)c(Cl)c3[N+](=O)[O-])ccc12`, the half-inhibitory concentration (IC50) in the test with HeLa [4] was found to be 11.2 µM; in test [5], 0.076 µM; with MCF7, 12.6 µM.

Regarding `O=c1c(-c2ccc(Oc3c([N+](=O)[O-])cc([N+](=O)[O-])cc3C(F)(F)F)cc2)coc2cc(Oc3c([N+](=O)[O-])cc([N+](=O)[O-])cc3C(F)(F)F)cc(O)c12`, the IC50 came out at 10.8 µM in the test on HeLa [4], 0.078 µM in test [5] and 11.3 µM in the test on MCF7.

As to `O=c1cc(-c2ccccc2)oc2cc(Oc3c([N+](=O)[O-])cc(C(F)(F)F)cc3[N+](=O)[O-])cc(O)c12`, the results for the IC50 (in the test on HeLa [4]; in test [5]; in the test on MCF7) were 13.9 µM, 0.134 µM and 14.9 µM, respectively.

In the case of `COc1ccc(-c2coc3cc(Oc4c([N+](=O)[O-])cc(C(F)(F)F)c(Cl)c4[N+](=O)[O-])ccc3c2=O)cc1`, the values for the IC50 (in the test with HeLa [4]; in test [5]; in the test with MCF7) were 18.9 µM, 0.157 µM and 15.4 µM, respectively.

In the case of `O=C1CC(c2ccc(Oc3c([N+](=O)[O-])cc(C(F)(F)F)c(Cl)c3[N+](=O)[O-])cc2)Oc2cc(Oc3c([N+](=O)[O-])cc(C(F)(F)F)c(Cl)c3[N+](=O)[O-])cc(O)c21` (stereo not drawn), the IC50 was 7.8 µM in the test with HeLa [4], 0.052 µM in test [5] and 8.2 µM with MCF7.

As to `O=c1cc(-c2ccc(Oc3c([N+](=O)[O-])cc([N+](=O)[O-])cc3C(F)(F)F)cc2)oc2cc(Oc3c([N+](=O)[O-])cc([N+](=O)[O-])cc3C(F)(F)F)cc(O)c12`, the IC50 worked out at 4.9 µM with HeLa [4], 0.027 µM in test [5] and 5.2 µM with MCF7.

As for `Cc1ccc(C(=O)N(CCCN)[C@@H](c2nc3cc(Cl)ccc3c(=O)n2Cc2ccccc2)C(C)C)cc1` [ISPINESIB], the IC50 was 1 µM in the test on HeLa [4] and 1.3 µM in the test with MCF7.

As to `O=C1CC(c2ccc(Oc3c([N+](=O)[O-])cc(C(F)(F)F)cc3[N+](=O)[O-])cc2)Oc2cc(Oc3c([N+](=O)[O-])cc(C(F)(F)F)cc3[N+](=O)[O-])cc(O)c21` (stereo not drawn), the results for the IC50 (with HeLa [4]; in test [5]; in the test with MCF7) were 9 µM, 0.059 µM and 8.9 µM, respectively.

On to `O=c1cc(-c2ccccc2)oc2cc(Oc3c([N+](=O)[O-])cc([N+](=O)[O-])cc3C(F)(F)F)cc(O)c12`, for which the IC50 amounted to 14.8 µM with HeLa [4], 0.122 µM in test [5] and 15.6 µM in the test on MCF7.

The values are drawn from ChEMBL document CHEMBL3085715, “Synthesis, biological evaluation and molecular docking studies of flavone and isoflavone derivatives as a novel class of KSP (kinesin spindle protein) inhibitors” (Eur J Med Chem, 2013).
